We go through 12 molecules from ChEMBL document CHEMBL4261557, “MAO inhibitory activity of bromo-2-phenylbenzofurans: synthesis, in vitro study, and docking calculations” (Medchemcomm, 2017).

Usually IC50 stands for the point on the concentration scale where inhibition reaches its midpoint. One may read the inhibition as the change of the read-out against control, counted positive when it falls.

The target in data set [1] is T1, Amine oxidase [flavin-containing] A (Homo sapiens, UniProt P21397).
T1 sequence (P21397 whole entry): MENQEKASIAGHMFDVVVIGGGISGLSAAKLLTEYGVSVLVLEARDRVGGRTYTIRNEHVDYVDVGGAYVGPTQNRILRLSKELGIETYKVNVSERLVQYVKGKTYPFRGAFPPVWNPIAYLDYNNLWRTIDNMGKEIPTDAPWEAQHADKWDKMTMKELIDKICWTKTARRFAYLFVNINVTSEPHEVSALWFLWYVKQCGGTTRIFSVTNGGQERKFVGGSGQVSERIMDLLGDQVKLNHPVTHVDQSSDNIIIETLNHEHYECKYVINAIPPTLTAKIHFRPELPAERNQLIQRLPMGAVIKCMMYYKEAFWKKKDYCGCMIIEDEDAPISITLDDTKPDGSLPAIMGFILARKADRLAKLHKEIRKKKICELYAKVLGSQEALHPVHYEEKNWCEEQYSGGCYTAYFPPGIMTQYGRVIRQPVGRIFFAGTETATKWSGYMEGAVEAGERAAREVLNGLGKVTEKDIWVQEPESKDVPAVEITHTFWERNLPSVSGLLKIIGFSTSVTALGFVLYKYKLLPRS
Description: Inhibition of recombinant human MAO-A expressed in baculovirus infected insect cells assessed as reduction in H2O2 production using p-tyramine as substrate pretreated for 15 mins followed by substrate addition and measured over 15 mins by Amplex red reagent based fluorimetric assay.

The test system of data set [2] is SH-SY5Y. The data set is described as follows: Cytotoxicity against human SH-SY5Y cells assessed as reduction in cell viability at 1 to 10 uM after 24 hrs by MTT assay. In kind it is cell-based. The procedure, abridged: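 SH-SY5Y neuroblastoma cells seeded at 1.106 mL–1, incubated overnight, then exposed 24 h to compound at 1 or 10 μM in 1% DMSO; 1% DMSO as negative control. MTT (5 mg ml–1 in PBS, 10%) added for 2 h at 37 °C, crystals dissolved in DMSO, absorbance 540 nm; viability = treated/control absorbance × 100. Mean ± S.E.M., ≥5 cultures.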
A general note: Tetrazolium dyes change colour on reduction, which living cells bring about.

Data set [3] has as its target T1, Amine oxidase [flavin-containing] A. Description: Inhibition of recombinant human MAO-A expressed in baculovirus infected insect cells assessed as reduction in H2O2 production at 100 uM using p-tyramine as substrate pretreated for 15 mins followed by substrate addition and measured over 15 mins by Amplex red reagent based fluorimetric assay relative to control. The settings on record: 0.25 h.

The species entered for data set [4] is Homo sapiens. The data set is described as follows: Selectivity index, ratio of IC50 for recombinant human MAO-A expressed in baculovirus infected insect cells to IC50 for recombinant human MAO-B expressed in baculovirus infected insect cells. The procedure, abridged: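 Ratio of IC50 against hMAO-A to IC50 against hMAO-B, both measured by the Amplex Red/p-tyramine fluorimetric assay with recombinant enzymes from insect cells.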

In data set [5] the target is T2, Amine oxidase [flavin-containing] B (Homo sapiens, UniProt P27338).
T2 sequence (P27338 whole entry): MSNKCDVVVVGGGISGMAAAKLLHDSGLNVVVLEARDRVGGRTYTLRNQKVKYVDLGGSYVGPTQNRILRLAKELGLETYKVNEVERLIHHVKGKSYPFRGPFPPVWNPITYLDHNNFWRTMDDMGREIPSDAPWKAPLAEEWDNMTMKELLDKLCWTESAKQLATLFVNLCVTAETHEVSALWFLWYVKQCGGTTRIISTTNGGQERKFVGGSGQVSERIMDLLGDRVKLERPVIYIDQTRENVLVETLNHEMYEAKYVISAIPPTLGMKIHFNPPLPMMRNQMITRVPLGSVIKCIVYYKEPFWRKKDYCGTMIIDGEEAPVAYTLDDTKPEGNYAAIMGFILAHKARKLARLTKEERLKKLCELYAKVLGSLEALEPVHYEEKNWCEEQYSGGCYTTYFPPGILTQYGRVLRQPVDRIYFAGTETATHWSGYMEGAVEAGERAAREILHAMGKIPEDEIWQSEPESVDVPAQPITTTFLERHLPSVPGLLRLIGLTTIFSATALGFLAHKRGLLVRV
Description: biochemical.

Data set [6] deals with T2, Amine oxidase [flavin-containing] B. Description: Inhibition of recombinant human MAO-B expressed in baculovirus infected insect cells assessed as reduction in H2O2 production at 100 uM using p-tyramine as substrate pretreated for 15 mins followed by substrate addition and measured over 15 mins by Amplex red reagent based fluorimetric assay relative to control. The settings on record: 0.25 h. The method, boiled down: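 hMAO-B from baculovirus-infected BTI-TN-5B1-4 insect cells, 7.5 μg protein, matched to 165 pmol p-tyramine/min. Preincubated with inhibitor in 0.05 M phosphate buffer pH 7.4, 15 min at 37 °C. Started with 200 μM Amplex Red, 1 U mL–1 HRP, 1 mM p-tyramine (final). Fluorescence (ex 545/em 590 nm) over 15 min at 37 °C, minus no-enzyme background; percent inhibition at 100 μM.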

Take `Cc1cccc2cc(-c3ccc(Br)cc3)oc12`: the IC50 in data set [1] is 100 µM; in data set [5], 0.95 µM. Besides, the Activity result in data set [2] was “Non-Toxic”. Also, the inhibition at 100 µM in data set [3] amounted to 46.8%. In data set [4], the Ratio IC50 came out at 95.2.

On to `Cc1ccc2oc(-c3ccccc3)cc2c1`, for which the IC50 in data set [1] is over 100 µM; in data set [5], 0.88 µM. The Activity entry in data set [2] is recorded as “Non-Toxic”. For the same molecule, the Ratio IC50 in data set [4] was over 114.

Consider `Cc1ccc2oc(-c3ccccc3Br)cc2c1`, for which the IC50 is 11 µM in data set [1] and 0.2 µM in data set [5]. Further, the Activity entry in data set [2] is “Non-Toxic”. In addition, in data set [4], the Ratio IC50 amounted to 55.

For `Cc1cccc2cc(-c3ccccc3)oc12`, the values for the IC50 in data set [1] and in data set [5] were 100 µM and 10.7 µM, respectively. Moreover, the Activity entry in data set [2] is listed as “Non-Toxic”. Besides, the inhibition at 100 µM in data set [3] worked out at 53.9%. The Ratio IC50 in data set [4] is 9.3.

As for `Brc1ccccc1-c1cc2ccccc2o1`, the IC50 in data set [1] worked out at 8.12 µM; in data set [5] it was 1.13 µM. Moreover, in data set [2], the Activity result was “Non-Toxic”. Moreover, the Ratio IC50 in data set [4] is 7.2.

Regarding `Cc1cccc2cc(-c3ccccc3Br)oc12`, the values for the IC50 in data set [1] and in data set [5] were 100 µM and 9.68 µM, respectively. Also, the Activity entry in data set [2] is on record as “Non-Toxic”. In addition, the inhibition at 100 µM in data set [3] came to 44.8%. Moreover, the Ratio IC50 in data set [4] was found to be 11.5.

For `c1ccc(-c2cc3ccccc3o2)cc1`, the IC50 in data set [1] and in data set [5] was over 100 µM throughout. Besides, the Activity entry in data set [2] is “Non-Toxic”.

For the molecule `Cc1cccc2cc(-c3cccc(Br)c3)oc12`, the IC50 was over 100 µM in data set [1] and 3.98 µM in data set [5]. The Activity entry in data set [2] was “Non-Toxic”. Besides, in data set [4], the Ratio IC50 is over 25.2.

On to `Cc1ccc2oc(-c3ccc(Br)cc3)cc2c1`, for which, in data set [6], the inhibition at 100 µM amounted to 46.1%. The IC50 was over 100 µM in data set [1] and 100 µM in data set [5]. Also, the Activity entry in data set [2] is listed as “Non-Toxic”.

As to `Brc1ccc(-c2cc3ccccc3o2)cc1`, the IC50 in data set [1] was over 100 µM; in data set [5], 0.34 µM. Also, in data set [2], the Activity result is “Non-Toxic”. Moreover, the Ratio IC50 in data set [4] was over 294.

With `Brc1cccc(-c2cc3ccccc3o2)c1`, the IC50 worked out at 100 µM in data set [1] and 1.17 µM in data set [5]. The Activity entry in data set [2] was “Non-Toxic”. For the same molecule, the inhibition at 100 µM in data set [3] stood at 51%. Moreover, in data set [4], the Ratio IC50 came to 85.5.

With `Cc1ccc2oc(-c3cccc(Br)c3)cc2c1`, the values for the IC50 in data set [1] and in data set [5] were over 100 µM and 0.25 µM, respectively. In addition, in data set [2], the Activity entry is given as “Non-Toxic”. In addition, the Ratio IC50 in data set [4] is over 400.
